≈ marks a conversion by molar mass, not a printed value.
Legend:
[1] = Half life was reported; type: ADME
Method in brief: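 Simulated stomach acid stability: compound at 1 mg/mL in 0.01 N HCl, pH 2.0, sealed, 37 °C. Acetal-type compounds sampled at 0–1400 min; non-acetal-type at 2–14 days. Remaining drug quantified by reverse-phase C-18 HPLC (ammonium acetate/acetonitrile, internal standard). Half-life from pseudo-first-order disappearance.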

Plasmodium falciparum [2] = assay: In vitro antimalarial activity against chloroquine-resistant Plasmodium falciparum K1; type: functional; conditions: read-out: ED50 (the source's name)
Method in brief: (§1)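 Asexual P. falciparum (3D7 or K1) in A+ erythrocytes, RPMI 1640, 5% hematocrit, 37 °C, 5% CO2. Synchronized ring stages at 1% parasitemia. Triplicate 3-fold dilutions from a final top concentration of 30 µg/mL. 24 h incubation, then [3H]-hypoxanthine (0.1 µCi/well) for a further 24 h. Incorporation read by scintillation counting; ED50 from curve fitting.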

Plasmodium falciparum [3] = assay: In vitro antimalarial activity against chloroquine-sensitive Plasmodium falciparum 3D7; type: functional; conditions: read-out: ED50 (the source's name); method in brief: as §1
Mus musculus [4] = assay: Percent of infected erythrocytes in Blood schizonticidal activity against Plasmodium chabaudi in mice at a concentration of 10 mg/kg/day on day 5; type: functional
Method in brief: (§2)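 Female BALB/c mice (18–20 g, SPF), groups of five, infected iv on day 1 with 1 × 10^7 P. chabaudi ANKA-infected erythrocytes. Dosing ip began 2 h post-inoculation, once daily for 4 days, at 10 mg/kg/day in 10% DMSO/PBS. On day 5, Giemsa-stained smears; ≥1000 red cells counted; % infected erythrocytes per mouse, compared with controls.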

Mus musculus [5] = assay: Percent of infected erythrocytes in Blood schizonticidal activity against Plasmodium chabaudi in mice at a concentration of 10 mg/kg/day on day 1; type: functional; method in brief: as §2
Mus musculus [6] = assay: Percent of infected erythrocytes in Blood schizonticidal activity against Plasmodium chabaudi in mice at a concentration of 10 mg/kg/day on day 2; type: functional
Mus musculus [7] = assay: Percent of infected erythrocytes in Blood schizonticidal activity against Plasmodium chabaudi in mice at a concentration of 10 mg/kg/day on day 3; type: functional
Mus musculus [8] = assay: Percent of infected erythrocytes in Blood schizonticidal activity against Plasmodium chabaudi in mice at a concentration of 10 mg/kg/day on day 4; type: functional; method in brief: as §2
Mus musculus [9] = assay: In vivo antimalarial activity against Plasmodium chabaudi in mice (Mus musculus) and its survival was reported; type: functional
Mus musculus [10] = assay: In vivo antimalarial activity against Plasmodium chabaudi in mice (Mus musculus) and its survival rate reported; type: functional

SMILES | half-life [1] [h] | EC50 (Plasmodium falciparum [2]) [ng/mL] | EC50 (Plasmodium falciparum [3]) [ng/mL] | Infected erythrocytes (Mus musculus [4]) [%] | Infected erythrocytes (Mus musculus [5]) [%] | Infected erythrocytes (Mus musculus [6]) [%] | Infected erythrocytes (Mus musculus [7]) [%] | Infected erythrocytes (Mus musculus [8]) [%] | Survival (Mus musculus [9]) | Survival rate (Mus musculus [10]) [%]
CCCC[C@H]1O[C@@H]2O[C@]3(C)CC[C@H]4[C@H](C)CC[C@@H]([C@H]1C)[C@@]24OO3 | 187 |  |  |  |  |  |  |  |  | 
C[C@H]1[C@@H](CCc2ccc(C(=O)O)cc2)O[C@@H]2O[C@]3(C)CC[C@H]4[C@H](C)CC[C@@H]1[C@@]24OO3 | 259 | 0.6 (≈ 1.44 nM) | 1.1 (≈ 2.64 nM) | 0.3 | 0.5 | 0.5 | 2.9 | 0.5 | 5 | 100
C[C@@H]1[C@H](OCc2ccc(C(=O)O)cc2)O[C@@H]2O[C@@]3(C)CC[C@@H]4[C@@H](C)CC[C@@H]1[C@]24OO3 [ARTELINIC ACID] | 13.1 | 1.4 (≈ 3.35 nM) | 4 (≈ 9.56 nM) |  |  |  |  |  |  | 
C[C@@H]1CC[C@H]2[C@@H](C)C(=O)O[C@@H]3O[C@@]4(C)CC[C@@H]1[C@]32OO4 [ARTEMISININ] |  | 0.7 (≈ 2.48 nM) | 2.9 (≈ 10.3 nM) |  |  |  |  |  |  | 
CCO[C@H]1O[C@@H]2O[C@@]3(C)CC[C@H]4[C@H](C)CC[C@@H]([C@H]1C)[C@@]24OO3 [ARTEMOTIL] | 11 | 0.9 (≈ 2.88 nM) | 0.2 (≈ 0.64 nM) |  |  |  |  |  | 3 | 60
C[C@H]1[C@H](OC(=O)CCC(=O)O)O[C@@H]2O[C@@]3(C)CC[C@H]4[C@H](C)CC[C@@H]1[C@@]24OO3 [ARTESUNATE] |  | 0.6 (≈ 1.56 nM) | 0.2 (≈ 0.52 nM) |  |  |  |  |  |  | 
CCN(CC)CCCC(C)Nc1ccnc2cc(Cl)ccc12 (stereo not drawn) [CHLOROQUINE] |  | 220 (≈ 688 nM) | 8 (≈ 25 nM) | 81.3 | 65 | 71.3 | 62.1 | 82.4 | 0 | 0
C[C@@H]1CC[C@H]2[C@@H](C)CO[C@@H]3O[C@]4(C)CC[C@@H]1[C@]32OO4 [DEOXOARTEMISININ] | 245 |  |  |  |  |  |  |  |  | 

From ChEMBL document CHEMBL1135606, “Synthesis, stability, and antimalarial activity of new hydrolytically stable and water-soluble (+)-deoxoartelinic acid” (J Med Chem, 2002)
